Source: ChEMBL document CHEMBL4513216, “Probing the Open Global Health Chemical Diversity Library for Multistage-Active Starting Points for Next-Generation Antimalarials” (ACS Infect Dis, 2020)

Assay: Toxicity liver stage against HepG2, at 10uM
Type: cell-based
Parameters: test concentration 10 uM, cell line HepG2-A16-CD81EGFP
Conditions: human, HepG2-A16-CD81EGFP cells; read-out: INHIBITION
Summary of the method: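 Uninfected HepG2-A16-CD81EGFP cells, 3 × 10^3 per well, 1536-well, plated on prespotted compound at 10 μM final, parasite-free screening media added to match infected plates; puromycin 10 μM positive, DMSO 0.5% negative; run in parallel with 48 h PbLuc assay at 37 °C, 5% CO2; viability by CellTiter-Glo luminescence, normalized to controls.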

COc1ccc(-c2cc(N)on2)cc1OC
cytotoxicity at 10 µM: -9.85%

Cc1c(C(=O)O)oc2ccc(I)cc12
cytotoxicity at 10 µM: -1.87%

O=C(NC[C@H]1OC[C@@H](NC2CCCCC2)[C@@H]1O)Nc1ccccc1
cytotoxicity at 10 µM: -11.6%

CC(C)(C)C(=O)N1C[C@@H](F)[C@@H](OCc2nc3ncccc3[nH]2)C1
cytotoxicity at 10 µM: 2.97%

O[C@H]1CC[C@@H](Cc2cc(-c3ccccc3)on2)O[C@@H]1CNCC1CC1
cytotoxicity at 10 µM: -6.21%

NC(=O)CN1CCC2(CC1)CC(=O)c1ccc3ccccc3c1O2
cytotoxicity at 10 µM: 1.76%

CSc1ncccc1C(=O)NCCC(O)c1cccs1 (stereo not given)
cytotoxicity at 10 µM: -4.68%

O=C(Nc1cccnc1)c1ccc(-n2cncn2)nn1
cytotoxicity at 10 µM: 4.48%

CN(C)CCN1C(=O)CCCC12CCCN(Cc1ccc[nH]1)C2 (stereo not given)
cytotoxicity at 10 µM: -10.1%

N#Cc1ccc(OC[C@]23COC[C@H]2CN(Cc2nccs2)C3)nc1
cytotoxicity at 10 µM: 2.37%

CCC1=N[C@@]2(CC[C@@H]3CN(C(=O)Nc4ccccc4)C[C@@H]32)C(=O)N1C
cytotoxicity at 10 µM: 16.8%

CCn1cc2c(n1)C(COC)CN(C(=O)COc1ccccc1)C2 (stereo not given)
cytotoxicity at 10 µM: -2.88%

c1cc([C@H]2C[C@@H]3CCN(Cc4nccs4)C[C@H]3O2)ncn1
cytotoxicity at 10 µM: -150%

O=C(O)Cn1nc(-c2ccccc2F)ccc1=O
cytotoxicity at 10 µM: 2.87%

COC(=O)C(CCSC)NC(=O)Cc1c(C)nn(-c2ccccc2)c1C (stereo not given)
cytotoxicity at 10 µM: -4.31%

Nc1nc(N2CCCCC2)ncc1C(=O)NCc1ccc(F)c(Cl)c1
cytotoxicity at 10 µM: -17.2%

COc1ccc(-c2nnsc2C(=O)N2CCSCC2)cc1
cytotoxicity at 10 µM: -1.17%

CC(C)(C)n1cc(C(=O)NCCCn2ccnc2)c2cccnc21
cytotoxicity at 10 µM: 0.698%

c1csc(CN2CC[C@H]3C[C@H](c4ccncn4)O[C@@H]3C2)c1
cytotoxicity at 10 µM: 1.17%

O=C(COCC(=O)N(c1ccccc1)c1ccccc1)N1CCCCC1
cytotoxicity at 10 µM: 2.33%

COCC(=O)NCc1ccc(-c2ncncc2C(=O)N(C)C)cc1
cytotoxicity at 10 µM: 3.02%

Cc1cc(-c2cnc(N3CCCC(C)C3)nc2C(C)C)on1 (stereo not given)
cytotoxicity at 10 µM: 3.05%

COCCn1c(=O)n(C)c(=O)c2ccc(C3CCN(C(C)=O)CC3)nc21
cytotoxicity at 10 µM: 4.89%

c1cncc(N2CCC(c3ccncc3)CC2)c1
cytotoxicity at 10 µM: 2.59%

CC1(C(N)=O)CN(CC2CCOCC2)CCO1 (stereo not given)
cytotoxicity at 10 µM: -0.74%

CN(C)c1cc(C2CCN(C(=O)c3cnn(C)c3)CC2)ccn1
cytotoxicity at 10 µM: 0.075%

NCC(=O)N1CCC(c2cncc(Oc3cccnc3)n2)CC1
cytotoxicity at 10 µM: -9.08%

CC(C)Oc1ccc(C(=O)N2CC[C@H](O)[C@@H](n3ccnc3)CC2)cc1
cytotoxicity at 10 µM: -12.8%

CC(=O)N1CCCC(c2ccc3sc(N)nc3n2)C1 (stereo not given)
cytotoxicity at 10 µM: 0.248%

CNc1cccc(C2CCCN(C(=O)c3ccn(C)n3)C2)n1 (stereo not given)
cytotoxicity at 10 µM: -13.4%

Cc1nc(-c2ccc(C(=O)O)cc2)cc(C2CCN(C(C)C)CC2)n1
cytotoxicity at 10 µM: -6.69%

N#CCCCS(=O)(=O)NC1(c2ccc(F)cc2)CC1
cytotoxicity at 10 µM: 2.9%

Cc1nn(C)c(C)c1CCC(=O)NCC1(C(N)=O)CCOCC1
cytotoxicity at 10 µM: 7.75%

CCC(C#N)NC(=O)c1sccc1OC (stereo not given)
cytotoxicity at 10 µM: 1.88%

Cc1cn(CC(=O)NC2CCC(C(=O)O)CC2)c2ccccc12 (stereo not given)
cytotoxicity at 10 µM: -0.214%

Cc1nc(C)n(CC2CN(CCc3ccccc3Cl)CCO2)n1 (stereo not given)
cytotoxicity at 10 µM: -0.431%

CCN(CC)C(CNS(=O)(=O)c1ccc(C(C)=O)cc1)c1ccco1 (stereo not given)
cytotoxicity at 10 µM: -20.1%

CC(C)C(NC(=O)c1ccco1)C(=O)N1CCC2(CC1)OCCO2 (stereo not given)
cytotoxicity at 10 µM: 6.05%

COc1ccnc(N(C)Cc2ccco2)n1
cytotoxicity at 10 µM: 14%

Cc1cccc2c(CCNC(=O)NCC[S+](C)[O-])c[nH]c12 (stereo not given)
cytotoxicity at 10 µM: 9.62%

CN(CCCc1cc(-c2cccc(F)c2)n[nH]1)C(=O)Cn1cncn1
cytotoxicity at 10 µM: -129%

COc1ccccc1OCCN(C)c1cc(C)nc(N)n1
cytotoxicity at 10 µM: 10.4%

Cc1cnn(CCCNC(=O)NC2CCN(CC(F)(F)F)C2=O)c1 (stereo not given)
cytotoxicity at 10 µM: 5.79%

Cc1nc(C)c(CNC(=O)N2CCc3ccccc3C2CO)s1 (stereo not given)
cytotoxicity at 10 µM: 23.7%

Cn1ccc(C(=O)NC2CCC23CCN(C(=O)c2ccnnc2)CC3)c1 (stereo not given)
cytotoxicity at 10 µM: -72%

CCOCC(=O)N1CC[C@H]2[C@@H]1CCC(=O)N2Cc1csc(C)n1
cytotoxicity at 10 µM: -85.2%

CS(=O)(=O)N[C@@H]1CN(C(=O)c2cnccn2)[C@@H]2CCCO[C@@H]21
cytotoxicity at 10 µM: -73.4%

Cc1cc(C(=O)N2CC[C@H]3C[C@H](c4ccncn4)O[C@@H]3C2)no1
cytotoxicity at 10 µM: -78%

CC(=O)N1CCO[C@@H]2CN(C(=O)c3cc(C)oc3C)CC[C@@H]2C1
cytotoxicity at 10 µM: 10.5%

CCCNC(=O)c1cc2c(c3ccccc3n2C)n1C(=O)N(C)C
cytotoxicity at 10 µM: 0.539%

C[C@H](O)CNc1cc(-c2ccccc2)ncn1
cytotoxicity at 10 µM: -11.2%

Cc1ncncc1-c1ccnc(NC(C)C)n1
cytotoxicity at 10 µM: -0.279%

CN1CCN(CC2CC2)C(=O)c2cnc(N3CCOCC3)nc21
cytotoxicity at 10 µM: -10.3%

Cc1csc2ncc(-c3ccnc(N4CCCN(C)CC4)n3)c(=O)n12
cytotoxicity at 10 µM: -6.97%

CC1CN(CCC(=O)NCCc2cccnc2)Cc2ccccc2O1 (stereo not given)
cytotoxicity at 10 µM: -3.34%

CCN(CCn1cccn1)Cc1nc(-c2cc(F)ccc2F)oc1C
cytotoxicity at 10 µM: -1.57%

COc1ccc(C(=O)N2CCN(C(=O)CCCc3cn[nH]c3)CC2)cc1
cytotoxicity at 10 µM: -5.63%

NC(=O)CN1CCC(C(=O)NCC(O)c2cccc(F)c2)CC1 (stereo not given)
cytotoxicity at 10 µM: 10.8%

Oc1ccc(CCC2CCCCN2Cc2noc(C3CC3)n2)cc1 (stereo not given)
cytotoxicity at 10 µM: 0.55%

CCNc1ncc(C(=O)NCc2cccc(OC(F)(F)F)c2)cn1
cytotoxicity at 10 µM: -2.94%

CCn1ncc2[nH]c(-c3cc(OC)c(OC)cc3OC)nc21
cytotoxicity at 10 µM: -2.61%

Cc1ccc(S(=O)(=O)NC2CC2)cc1C
cytotoxicity at 10 µM: -10.6%

CCC(O)CNC(=O)c1coc(COc2ccc3sc(C)nc3c2)n1 (stereo not given)
cytotoxicity at 10 µM: 16.3%

Cc1nc(CN2CCCC(NCc3ccc(Cl)s3)C2)no1 (stereo not given)
cytotoxicity at 10 µM: -3.18%

Cc1cc(C)c(CNC(=O)N(C)Cc2ccoc2)c(=O)[nH]1
cytotoxicity at 10 µM: -6.02%

Cc1nc(C)n(CC2CN(Cc3ccccc3OC(C)C)CCO2)n1 (stereo not given)
cytotoxicity at 10 µM: -0.248%

CN(CC(=O)NC1CCOCC1)C1CCCN(c2cccnn2)C1 (stereo not given)
cytotoxicity at 10 µM: -8.97%

Cc1ccccc1C1CCCN1Cc1ccc(S(=O)(=O)N(C)C)o1 (stereo not given)
cytotoxicity at 10 µM: -3.42%

Cc1ccc(-c2nc(CN3CCC(N4CCNC4=O)CC3)co2)cc1
cytotoxicity at 10 µM: -7.73%

c1csc(-c2noc(CN3CCc4cncnc4C3)n2)c1
cytotoxicity at 10 µM: -9.5%

Cc1cc(CN2CCN(C(=O)NCc3csc(C)n3)CC2)no1
cytotoxicity at 10 µM: -17.6%

O=c1[nH]c(CCN2CCCC2Cn2cncn2)nc2ccccc12 (stereo not given)
cytotoxicity at 10 µM: -5.48%

COc1ccccc1C(O)CNC(=O)NCc1cc[nH]n1 (stereo not given)
cytotoxicity at 10 µM: -8.81%

CC(C)c1nc(C2CCCN2Cc2nccn2CC(F)(F)F)no1 (stereo not given)
cytotoxicity at 10 µM: -18.9%

Cc1nn(C)c(C)c1C1CCCN1CC(=O)NCc1ccccn1 (stereo not given)
cytotoxicity at 10 µM: 0.702%

CCCOc1cccc(C(=O)N2CCCC(n3cncn3)C2)c1 (stereo not given)
cytotoxicity at 10 µM: -4.39%

CN(Cc1nnc2n1CCC2)C(=O)c1ccc2c(c1)OCCCO2
cytotoxicity at 10 µM: -8.68%

Cc1csc(N2CCN(C(=O)CCCNc3ncccn3)CC2)n1
cytotoxicity at 10 µM: -16.3%

Cc1cccc(OCCC(=O)NC(C)c2nnc3n2CCC3)c1 (stereo not given)
cytotoxicity at 10 µM: -12.8%

COc1ccc(CNC(=O)Nc2ccc(N3CCCC3)nc2)cc1O
cytotoxicity at 10 µM: -18.1%

COCc1nc(C(=O)N2CCCC(n3nc(C)nc3C)C2)cs1 (stereo not given)
cytotoxicity at 10 µM: -24.1%

CCn1ccnc1CN1CCN(C(C)C(=O)N2CCC(C)CC2)CC1 (stereo not given)
cytotoxicity at 10 µM: -10.7%

Cc1ccc(NC2CCN(C(=O)CCNS(C)(=O)=O)CC2)nn1
cytotoxicity at 10 µM: -5.58%

Cc1cc(C)n(CC2CCCN2CCS(=O)(=O)c2ccccc2)n1 (stereo not given)
cytotoxicity at 10 µM: -7.23%

Cc1cc(CN2CCCC2c2noc(C)n2)no1 (stereo not given)
cytotoxicity at 10 µM: 2.48%

Cc1ccc(N2CCCC(NCC(=O)NC3CCOCC3)C2)nn1 (stereo not given)
cytotoxicity at 10 µM: 3.08%

c1ccc2sc(N3CCOC(Cn4cccn4)C3)nc2c1 (stereo not given)
cytotoxicity at 10 µM: -12.8%

CCCn1nc2c(cc1=O)CN(CC(=O)Nc1nnc(C)s1)CC2
cytotoxicity at 10 µM: -11.3%

COCCN1CCCN(C(=O)NC(C)Cn2ccnc2)CC1 (stereo not given)
cytotoxicity at 10 µM: -9.29%

O=C(c1cc(F)ccc1F)C1CCN(C(=O)c2cccnc2O)CC1
cytotoxicity at 10 µM: -3.99%

Nc1ncnc2nc(C3CCCCN3)ccc12 (stereo not given)
cytotoxicity at 10 µM: 5.74%

c1cnc(NC2COC3(CCN(Cc4cc[nH]n4)CC3)C2)nc1 (stereo not given)
cytotoxicity at 10 µM: -1.17%

COc1ccc(CN2CCC3(CC2)CN(c2ccccn2)CCO3)cc1
cytotoxicity at 10 µM: 2.87%

COc1cc(N2CCC3(CC2)CC(N2CCN(C)CC2)CO3)ncn1 (stereo not given)
cytotoxicity at 10 µM: -9.11%

Cc1nc(CN2CCOCC3(CCN(c4ncccn4)C3)C2)cs1 (stereo not given)
cytotoxicity at 10 µM: -22.8%

COc1ccc(OC)c(CN(Cc2ccco2)Cc2[nH]cnc2C)c1
cytotoxicity at 10 µM: -2.51%

CC(=O)CN1CC2(CCNCC2)COc2ccccc2S1(=O)=O
cytotoxicity at 10 µM: 3.13%

CCN1CCC(c2nc3ccc(NC(C)C)cn3n2)CC1
cytotoxicity at 10 µM: -22.3%

Cc1cccc(CNC2CCCc3c2cnn3Cc2ccccc2)c1 (stereo not given)
cytotoxicity at 10 µM: -16.6%

O=C(NCc1ccccn1)[C@@H]1COC[C@H]2CN(C3CCC3)C[C@H]21
cytotoxicity at 10 µM: -79.1%

Cc1nn(C)c(N(C)C)c1CNCc1cccnc1-n1cncn1
cytotoxicity at 10 µM: -0.313%

COc1cc(CNC2CCCc3c2cnn3C)cc(OC)c1 (stereo not given)
cytotoxicity at 10 µM: -6.85%

COCCN(C)C[C@@H]1CCC[C@@H]2CN(c3ncccn3)C[C@@H]21
cytotoxicity at 10 µM: 4.79%

CCS(=O)(=O)N1CCN(CCn2cccn2)c2nc(C)ccc2C1
cytotoxicity at 10 µM: 9.88%

COCCN(C)C1COC2(CCN(Cc3cccc(F)c3)CC2)C1 (stereo not given)
cytotoxicity at 10 µM: -79.3%

O=C(c1ccnnc1)N1CCN2C[C@H](Oc3cccc(F)c3)C[C@H]2C1
cytotoxicity at 10 µM: -1.96%

COCCn1cc2c(n1)C(CNCc1nccs1)OCC2 (stereo not given)
cytotoxicity at 10 µM: -0.726%

COCc1nn(CC2CC2)c2c1CN(Cc1ccco1)CC2
cytotoxicity at 10 µM: 2.35%

CNC(=O)c1ccc2c(c1)C1(CCN(CC3CC3)CC1)C(=O)N2
cytotoxicity at 10 µM: -0.843%

O=S(=O)(c1cccs1)N1CCCn2cnc(CO)c2C1
cytotoxicity at 10 µM: 5.89%
